# Assay results from ChEMBL document CHEMBL1126655, “Synthesis and antiviral activity of novel isonucleoside analogs” (J Med Chem, 1993).
# Columns and labels:
# Human betaherpesvirus 5 = experiment: Antiviral activity against Human cytomegalovirus (AD169 strain); assay type: functional; conditions: read-out: ID50 (the source's name)
# Summary of the method: (§1)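 WI-38 monolayers were infected, with virus adsorbed for 1–2 h. They were then overlaid with EMEM maintenance medium (1% carboxymethyl cellulose, 2.5% FBS) containing duplicate drug dilutions. Monolayers were stained after 4–6 days at 37 °C. ID50 was taken as the concentration giving 50% plaque reduction versus virus controls. Titrations were done in duplicate.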
# Human alphaherpesvirus 1 [1] = experiment: Antiviral activity against Herpes simplex virus-1 (Schooler strain); assay type: functional; conditions: read-out: ID50 (the source's name); summary of the method: as §1
# Human alphaherpesvirus 3 [2] = experiment: Antiviral activity against Varicella zoster virus (Ellen strain); assay type: functional; conditions: read-out: ID50 (the source's name); summary of the method: as §1
# WI-38 = experiment: Tested for growth inhibition against WI-38 cells; assay type: functional; conditions: Homo sapiens, read-out: ID50 (the source's name)
# Summary of the method: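 WI-38 cells seeded at 1.2 × 10^6 per well, incubated overnight at 37 °C, then refed with growth medium (EMEM, 10% FBS) holding serial drug dilutions or none, for 3 more days at 37 °C. Quadruplicate cultures per concentration trypsinized and counted daily for viable cells by trypan blue exclusion.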
# Vaccinia virus = experiment: Antiviral activity against vaccinia virus (CL strain); assay type: functional; conditions: Orthopoxvirus vaccinia; read-out: ID50 (the source's name)
# [3] = Antiviral activity against Herpes simplex virus-1 (KOS strain); assay type: functional; conditions: Human alphaherpesvirus 1; read-out: ID50 (the source's name); summary of the method: as §1
# Human alphaherpesvirus 1 [4] = experiment: Antiviral activity against Herpes simplex virus-1 (thymidine kinase deficient strains isolated as BVaraU resistant mutants of HSV-1 (KOS)); assay type: functional; conditions: read-out: ID50 (the source's name); summary of the method: as §1
# [5] = tested on: Cercopithecine alphaherpesvirus 9; experiment: Antiviral activity against Simina varicella virus (G815 strain); assay type: functional; conditions: read-out: ID50 (the source's name)
# Summary of the method: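 Simian varicella virus G815 was grown from infected Vero cells and assayed by plaque reduction on Vero monolayers. Virus was adsorbed 1–2 h, then overlaid with EMEM (1% carboxymethyl cellulose, 2.5% FBS) containing duplicate drug dilutions. Staining was after 4–6 days at 37 °C. ID50 was the concentration giving 50% plaque reduction versus virus controls.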
# Human alphaherpesvirus 3 [6] = experiment: Antiviral activity against Varicella zoster virus (Kanno-Kohmura thymidine kinase deficient strain); assay type: functional; conditions: read-out: ID50 (the source's name); summary of the method: as §1
# Human alphaherpesvirus 3 [7] = experiment: Antiviral activity against Varicella zoster virus (Ito strain); assay type: functional; conditions: read-out: ID50 (the source's name); summary of the method: as §1
# Human alphaherpesvirus 3 [8] = experiment: Antiviral activity against Varicella zoster virus (Oka strain); assay type: functional; conditions: read-out: ID50 (the source's name); summary of the method: as §1
# Human alphaherpesvirus 3 [9] = experiment: Antiviral activity against Varicella zoster virus (ppIIa strain); assay type: functional; conditions: read-out: ID50 (the source's name); summary of the method: as §1
# Human alphaherpesvirus 3 [10] = experiment: Antiviral activity against Varicella zoster virus (9021 strain); assay type: functional; conditions: read-out: ID50 (the source's name); summary of the method: as §1
# Human alphaherpesvirus 2 = experiment: Antiviral activity against Herpes simplex virus-2 (thymidine kinase deficient strains isolated as BVaraU resistant mutants of HSV-1 (KOS)); assay type: functional; conditions: read-out: ID50 (the source's name)
# Mus musculus [11] = experiment: Protective dose against Herpes simplex virus type type -1 infection in mice at 200 mg/kg; assay type: functional; conditions: read-out: PD50
# Summary of the method: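 Female Swiss-Webster mice (20–23 g), 10 per group, infected intraperitoneally with 10^3 PFU HSV-1 strain Schooler (Vero freeze-thaw extract) in 0.3% BSA-PBS. Subcutaneous dosing in PBS twice daily from 1 h postinfection for 5 days, 12.5–200 mg/kg/day. Survival scored over 21 days; PD50 from survival by probit analysis.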
# Mus musculus [12] = experiment: Protective dose against Herpes simplex virus type type -2 infection in mice at 200 mg/kg; assay type: functional; conditions: read-out: PD50
# Summary of the method: (§2)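 Female Swiss-Webster mice (20–23 g), 10 per group, infected intraperitoneally with 10^6 PFU HSV-2 strain Curtis (Vero freeze-thaw extract) in 0.3% BSA-PBS. Drug given subcutaneously in PBS twice daily from 1 h postinfection for 5 days, doses 12.5–200 mg/kg/day. Survival followed 21 days; PD50 by probit analysis; mean day of death by Student's t-test versus placebo.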
# Mus musculus [13] = experiment: Number of survivors against Herpes simplex virus type-2 infection in mice at 25 mg/kg/day; assay type: functional
# Summary of the method: (§3)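 Female Swiss-Webster mice (20–23 g, 10 per group) were infected ip with 10^6 PFU HSV-2 Curtis in 0.3% BSA-PBS. Dosing was sc twice daily in PBS from 1 h postinfection for 5 days. Survival was recorded over 21 days. Mean day of death was computed for dead mice and compared with placebo-treated infected controls by Student's t-test.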
# Mus musculus [14] = experiment: Number of survivors against Herpes simplex virus type-2 infection in mice at 50 mg/kg/day; assay type: functional; summary of the method: as §2
# Mus musculus [15] = experiment: Number of survivors against Herpes simplex virus type-1 infection in mice at 100 mg/kg/day; assay type: functional
# Summary of the method: (§4)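 Female Swiss-Webster mice (20–23 g, 10 per group) were infected ip with 10^3 PFU HSV-1 Schooler in 0.3% BSA-PBS. Drug was given sc twice daily in PBS, starting 1 h postinfection, for 5 days. Survival was followed for 21 days. Mean day of death of dead animals was compared with placebo-treated infected controls by Student's t-test.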
# Mus musculus [16] = experiment: Number of survivors against Herpes simplex virus type-1 infection in mice at 12.5 mg/kg/day; assay type: functional; summary of the method: as §4
# Mus musculus [17] = experiment: Number of survivors against Herpes simplex virus type-1 infection in mice at 200 mg/kg/day; assay type: functional; summary of the method: as §4
# Mus musculus [18] = experiment: Number of survivors against Herpes simplex virus type-1 infection in mice at 25 mg/kg/day; assay type: functional; summary of the method: as §4
# Mus musculus [19] = experiment: Number of survivors against Herpes simplex virus type-1 infection in mice at 50 mg/kg/day; assay type: functional; summary of the method: as §4
# Mus musculus [20] = experiment: Number of survivors against Herpes simplex virus type-2 infection in mice at 100 mg/kg/day; assay type: functional; summary of the method: as §3
# Mus musculus [21] = experiment: Number of survivors against Herpes simplex virus type-2 infection in mice at 12.5 mg/kg/day; assay type: functional; summary of the method: as §3
# Mus musculus [22] = experiment: Number of survivors against Herpes simplex virus type-2 infection in mice at 150 mg/kg/day; assay type: functional; summary of the method: as §3
# Mus musculus [23] = experiment: Number of survivors against Herpes simplex virus type-2 infection in mice at 200 mg/kg/day; assay type: functional; summary of the method: as §3
# Mus musculus [24] = experiment: Day of death in lethal test against herpes simplex virus type-1 at 100 mg/kg/day (mean day of death +/-SD); assay type: ADME, organism-based; conditions: in vivo; summary of the method: as §4
# Mus musculus [25] = experiment: Day of death in lethal test against herpes simplex virus type-1 at 12.5 mg/kg/day (mean day of death +/-SD); assay type: ADME, organism-based; conditions: in vivo; summary of the method: as §4
# Mus musculus [26] = experiment: Day of death in lethal test against herpes simplex virus type-1 at 200 mg/kg/day (mean day of death +/-SD); assay type: ADME, organism-based; conditions: in vivo; summary of the method: as §4
# Mus musculus [27] = experiment: Day of death in lethal test against herpes simplex virus type-1 at 25 mg/kg/day (mean day of death +/-SD); assay type: ADME, organism-based; conditions: in vivo; summary of the method: as §4
# Mus musculus [28] = experiment: Day of death in lethal test against herpes simplex virus type-1 at 50 mg/kg/day (mean day of death +/-SD); assay type: ADME, organism-based; conditions: in vivo; summary of the method: as §4
# Mus musculus [29] = experiment: Day of death in lethal test against herpes simplex virus type-2 at 100 mg/kg/day (mean day of death +/-SD); assay type: ADME, organism-based; conditions: in vivo; summary of the method: as §3
# Mus musculus [30] = experiment: Day of death in lethal test against herpes simplex virus type-2 at 12.5 mg/kg/day (mean day of death +/-SD); assay type: ADME, organism-based; conditions: in vivo; summary of the method: as §3
# Mus musculus [31] = experiment: Day of death in lethal test against herpes simplex virus type-2 at 200 mg/kg/day (mean day of death +/-SD); assay type: ADME, organism-based; conditions: in vivo; summary of the method: as §3
# Mus musculus [32] = experiment: Day of death in lethal test against herpes simplex virus type-2 at 150 mg/kg/day (mean day of death +/-SD); assay type: ADME, organism-based; conditions: in vivo; summary of the method: as §3
# Mus musculus [33] = experiment: Number of survivors against Herpes simplex virus type-1 infection in mice at 150 mg/kg/day; assay type: functional; summary of the method: as §4
structure (smiles),measurement,setting,value
O=c1ccn([C@@H]2CO[C@H](CO)[C@H]2CO)c(=O)[nH]1,IC50,Human betaherpesvirus 5,> 410 µM
same,IC50,Human alphaherpesvirus 1 [1],> 410 µM
same,IC50,Human alphaherpesvirus 3 [2],100 µM
Nc1ccn([C@@H]2CO[C@H](CO)[C@H]2CO)c(=O)n1,IC50,Human betaherpesvirus 5,100 µM
same,IC50,Human alphaherpesvirus 1 [1],40 µM
same,IC50,WI-38,160 µM
same,IC50,Vaccinia virus,400 µM
same,IC50,Human alphaherpesvirus 3 [2],0.4 µM
Cc1cn([C@@H]2CO[C@H](CO)[C@H]2CO)c(=O)nc1N,IC50,Human betaherpesvirus 5,> 390 µM
same,IC50,Human alphaherpesvirus 1 [1],390 µM
same,IC50,Human alphaherpesvirus 3 [2],200 µM
O=c1[nH]c(=O)n([C@@H]2CO[C@H](CO)[C@H]2CO)cc1/C=C/Br,IC50,Human betaherpesvirus 5,> 290 µM
same,IC50,[3],3 µM
same,IC50,Human alphaherpesvirus 1 [1],3 µM
same,IC50,Human alphaherpesvirus 1 [4],> 290 µM
same,IC50,[5],30 µM
same,IC50,Human alphaherpesvirus 3 [6],> 300 µM
same,IC50,WI-38,> 800 µM
same,IC50,Vaccinia virus,> 290 µM
same,IC50,Human alphaherpesvirus 3 [2],0.1 µM
same,IC50,Human alphaherpesvirus 3 [7],0.06 µM
same,IC50,Human alphaherpesvirus 3 [8],3 µM
same,IC50,Human alphaherpesvirus 3 [9],0.3 µM
same,IC50,Human alphaherpesvirus 3 [10],0.5 µM
Nc1nc2c(ncn2COCCO)c(=O)[nH]1 [ACYCLOVIR],IC50,Human betaherpesvirus 5,40 µM
same,IC50,Human alphaherpesvirus 2,> 440 µM
same,IC50,[3],2 µM
same,IC50,Human alphaherpesvirus 1 [1],0.9 µM
same,IC50,Human alphaherpesvirus 1 [4],> 440 µM
same,ED50,Mus musculus [11],> 200 mg/kg/day
same,ED50,Mus musculus [12],> 200 mg/kg/day
same,Survivors,Mus musculus [13],0
same,Survivors,Mus musculus [14],1
same,Survivors,Mus musculus [15],2
same,Survivors,Mus musculus [16],0
same,Survivors,Mus musculus [17],2
same,Survivors,Mus musculus [18],3
same,Survivors,Mus musculus [19],1
same,Survivors,Mus musculus [20],2
same,Survivors,Mus musculus [21],0
same,Survivors,Mus musculus [22],4
same,Survivors,Mus musculus [23],5
same,Mean day of death,Mus musculus [24],9.3
same,Mean day of death,Mus musculus [25],8.3
same,Mean day of death,Mus musculus [26],14
same,Mean day of death,Mus musculus [27],7.8
same,Mean day of death,Mus musculus [28],9
same,Mean day of death,Mus musculus [29],13.5
same,Mean day of death,Mus musculus [30],10
same,Mean day of death,Mus musculus [31],13
same,IC50,[5],100 µM
same,IC50,Human alphaherpesvirus 3 [6],100 µM
same,IC50,WI-38,> 800 µM
same,IC50,Human alphaherpesvirus 3 [2],4 µM
same,IC50,Human alphaherpesvirus 3 [7],2 µM
same,IC50,Human alphaherpesvirus 3 [8],4 µM
same,IC50,Human alphaherpesvirus 3 [9],4 µM
same,IC50,Human alphaherpesvirus 3 [10],2 µM
same,Mean day of death,Mus musculus [32],13
same,Survivors,Mus musculus [33],2
